# Compound activity (PubChem BioAssay)
# An excerpt weighted towards active compounds, which were near 1.5% of everything screened.
# NSD2 HMT inh = blocks human histone methyltransferase NSD2 | O96028 | NSD2 peptide methylation, AlphaScreen, 120 min | inhibition, % at 12.5 µM | actives 0.54% (n = 310,000) | AID 743445
# NS3 helicase inh = blocks Hepatitis C virus NS3 helicase unwinding. NS3 helicase DNA unwinding, Cy5 molecular beacon fluorescence. inhibition, % at 10.9 µM. actives 0.56% (n = 290,000). AID 1800;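 active = inhibition above the mean of all tested compounds plus 3 SD, set per campaign, cut at about 35% in these data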
#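 assay system = NS3 helicase fragment of HCV | buffer or medium = MOPS pH 6.5, MgCl2, DTT, Tween20, BSA | timing = 60 min unwinding reaction at 25 °C after ATP addition | signal = Cy5 beacon fluorescence read at start and 1 h | read-out basis = % inhibition of unwinding | control set = low DMSO, high thioflavine S at 110 µM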
# DNMT1 block = DNMT1 (human) enzyme inhibition | DNMT1 molecular beacon, Hinp1I cleavage, fluorescence | inhibition (reported as % activation of signal), % at 10 µM | actives 0.83% (n = 360,000)
# CASP6 VEID inh = inhibitors of human caspase-6. purified caspase-6, Z-VEID-R110 cleavage fluorescence. inhibition, % at 12.5 µM. actives 0.53% (n = 350,000). AID 686996;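 active = mean inhibition across replicates at least about 35%, with every replicate also reaching that limit, limit read from the data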
# Target sequence (P55212 24-179 limits assumed): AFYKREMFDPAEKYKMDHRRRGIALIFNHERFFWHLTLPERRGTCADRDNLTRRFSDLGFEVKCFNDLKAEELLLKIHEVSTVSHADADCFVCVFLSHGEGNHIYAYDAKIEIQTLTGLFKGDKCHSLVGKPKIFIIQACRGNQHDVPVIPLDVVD
# Target sequence (P55212 194-293 limits assumed): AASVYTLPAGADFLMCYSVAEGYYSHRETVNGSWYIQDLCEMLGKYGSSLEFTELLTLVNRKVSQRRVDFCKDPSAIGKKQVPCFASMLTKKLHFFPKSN
# NS3 hel confirm = HCV NS3 helicase inhibition, confirmation assay; actives 31% (n = 1,600); shares compounds with NS3 helicase inh; NS3 helicase DNA unwinding, Cy5 molecular beacon fluorescence; inhibition, % at 10.9 µM;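 active = inhibition above the mean of all tested compounds plus 3 SD, cutoff set per campaign, cut at about 36% in these data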
# DNA FID counter = counter-screen for HCV NS3 helicase inhibitors: DNA intercalator displacement; shares compounds with NS3 helicase inh; DNA fluorescent intercalator displacement, fluorescence; inhibition, % at 7.9 µM; actives 4% (n = 1,600); AID 1945; in the data active = inhibition above about 37%;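 note: higher means more displacement of ethidium bromide from the DNA hairpin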
# DNA FID DR = displaces fluorescent intercalator from DNA, HCV helicase counter-screen | AID 2172 | shares compounds with NS3 helicase inh | IC50, µM | 120 tested, under 10 active | fluorescent intercalator displacement from DNA, fluorescence; call rule not given here
# Numbers stand for hits; - = inactive; . = not tested or not shown. Cut-off read from the data, not from the text of the source, unless noted: active = inhibition above about 50%; inactive = the rest.
SMILES,NSD2 HMT inh,NS3 helicase inh,DNMT1 block,CASP6 VEID inh,NS3 hel confirm,DNA FID counter,others
Cc1cc2c(cc1C)N1C(=N)/C(=C\c3coc4ccccc4c3=O)C(=O)N=C1S2,-,.,.,.,.,.,
Cc1cc(O)c(C=O)c2c1C(=O)Oc1c(CO)c(O)c3c(c1O2)C(O)OC3=O (stereo not drawn),.,47,57,.,62,86,
CCCn1c(C(O)c2cccc(OC)c2)nc2ccccc21 (stereo not drawn),-,41.9,-,-,-,-,
O=C1CC(=O)c2c1cccc2[N+](=O)[O-],.,36.7,.,.,90.3,-,
CCCCCCCc1nn2c(=O)cc(O)nc2s1,-,36.2,-,.,-,-,
CCOC(=O)c1c(C)oc2c(F)c(F)c(F)c(F)c2c1=O,-,41.6,-,.,-,-,
O=c1c2c(-c3ccco3)csc2nc(SCc2cn3cccnc3n2)n1-c1ccccc1,-,62,-,.,94,-,DNA FID DR=-
C[C@H]1CN([C@@H](C)CO)C(=O)c2cc(NC(=O)CCC(F)(F)F)ccc2O[C@@H]1CN(C)S(C)(=O)=O,.,.,.,-,.,.,
CCOC(=O)Cc1cc(=O)n2[nH]cc(-c3ccc(Cl)cc3)c2n1,-,64.3,-,-,84.3,-,
Cc1cccc(NC(=O)CN2C(=O)N/C(=C\c3cccn3-c3cccc(C(=O)O)c3)C2=O)c1,-,36.8,-,-,-,-,
CC(C)(C)OC(=O)NCc1ccc(NC(=O)c2nc[nH]c2C(=O)NCCCCCCNC(=O)c2[nH]cnc2C(=O)Nc2ccc(CNC(=O)OC(C)(C)C)cc2)cc1,.,.,-,-,.,.,
O=C(CCN1C(=O)/C(=C/c2ccc(Cl)cc2)SC1=S)NC1C=CS(=O)(=O)C1 (stereo not drawn),-,-,-,-,.,.,
Cc1ccc(C(=O)/C=C/c2ccc(-c3ccccc3[N+](=O)[O-])o2)cc1,-,36.9,-,.,38.8,-,
CCc1ccc(-n2c(SCC(=O)N3CCC(C(=O)O)CC3)nnc2-c2ccncc2)cc1,.,-,-,-,.,.,
O=C1CSC(=S)N1Nc1ccccc1,-,.,-,-,.,.,
CCCOc1ccc(NC(=O)CC2Nc3ccccc3NC2=O)cc1 (stereo not drawn),-,-,-,-,.,.,
COc1ccc(C(NC(=O)C2CCN(CCOc3ccccc3)CC2)c2ccccn2)cc1 (stereo not drawn),-,.,-,-,.,.,
S=c1nc(COc2ccccc2)[nH]c2ccccc12,-,42,-,-,-,-,
C[C@@H](CSc1ccccc1)CN1CC[C@H](O)CCC1=O,.,44,-,-,-,-,
CC(=O)OCCc1[nH]c2ccccc2c1C,.,52,-,-,-,-,
CCOC(=O)OC[C@@H]1[C@@H]2NC(=O)N(C)[C@@]1(COCc1ccc(OC)cc1)Oc1ccccc12,.,.,.,-,.,.,
Cc1ccc(C(=O)C2=C(O)C(=O)N(Cc3ccco3)C2c2ccc(N(C)C)cc2)o1 (stereo not drawn),-,98,-,-,-,-,
C[C@H](CO)N1C[C@H](C)[C@H](CN(C)CC2CCCCC2)Oc2c(NS(=O)(=O)c3ccc(Cl)cc3)cccc2C1=O,.,.,.,-,.,.,
COCC(=O)N1CC2(C1)[C@@H](c1ccc(-c3cccc(F)c3)cc1)[C@H](CO)N2C(=O)COC,.,.,.,-,.,.,
CC(C)NC(=O)N1Cc2cc(C(=O)NCC(F)(F)F)nc(-c3cccc(-c4cc5ccccc5o4)c3)c2[C@H]1CCO,.,.,.,-,.,.,
SMILES,NSD2 HMT inh,NS3 helicase inh,DNMT1 block,CASP6 VEID inh,NS3 hel confirm,DNA FID counter,others
O=C(CC1Nc2cccc3cccc(c23)NC1=O)Nc1ccccc1 (stereo not drawn),-,67.1,-,.,-,-,
COc1ccc(C(=O)Nc2ccc3c(c2)OC[C@@H](C)N(C(C)=O)C[C@@H](C)[C@H](OC)CN(C)C3=O)cc1,.,.,.,-,.,.,
Cc1ccc(-c2nc3c(c(=O)c4ccccc4n3C)c(=O)n2Cc2ccco2)cc1,-,38,-,-,-,-,
Cc1cccc(NC(=O)C2C3C=CC4(O3)C2C(=O)N(CCCN2CCCC2)C4C(=O)NC2CCCC(C)C2C)c1 (stereo not drawn),-,-,-,-,.,.,
CCCOc1ccc2ccccc2c1/C=C1\SC(=O)NC1=O,-,36.4,-,-,-,-,
Cc1ccc(-n2nc3c([n+]2[O-])CCc2c-3no[n+]2[O-])cc1,-,-,-,.,.,.,
COCCNC(=O)C[C@@H]1C=C[C@H](NS(=O)(=O)c2ccc(C)cc2)[C@H](CO)O1,.,.,.,-,.,.,
O=C(CCl)Nc1nc(-c2ccco2)c(-c2ccco2)s1,-,61,-,-,63,-,DNA FID DR=-
CC1=NN(c2ccc(C(=O)O)cc2)C(=O)/C1=C/c1ccc(-c2ccccc2F)o1,.,39.2,-,-,-,-,
COc1ccc(S(=O)(=O)/N=C2/NC(=O)/C(=C\c3ccco3)S2)cc1,-,37,-,.,60,-,
C[C@H]1CN([C@@H](C)CO)S(=O)(=O)c2ccc(C3=CCCCC3)cc2O[C@H]1CN(C)C(=O)CN(C)C,.,.,.,-,.,.,
O=C1c2ccccc2-c2c1c1ccccc1c(=O)n2CCO,-,.,-,-,.,.,
COc1cc(/C=C2/C(=O)NN(c3cccc(C)c3)C2=O)ccc1OC(=O)c1ccco1,-,40.0,-,-,-,-,
COc1ccc(C2/C(=C(\O)c3ccc4c(c3)OCCO4)C(=O)C(=O)N2c2nc(C)c(C(C)=O)s2)cc1 (stereo not drawn),-,38,-,-,64,-,DNA FID DR=-
COc1ccc2c3c([nH]c2c1)[C@H](CO)N(C(=O)c1cccc(F)c1)CC31CCN(C(=O)CC2CC2)CC1,.,.,.,-,.,.,
COc1ccc(/C=C2/C(=O)N(Cc3ccccc3)N=C2C)cc1,-,-,-,-,.,.,
CC(CC(=O)NC1CCCCC1)S(=O)(=O)c1ccc2c(c1)NC(=O)CO2 (stereo not drawn),-,37.6,-,-,-,-,
CO[C@H]1CN(C)C(=O)c2cc(NC(=O)C3CCCC3)ccc2OC[C@H](C)NC[C@H]1C,.,.,.,-,.,.,
Cc1ccc(S(=O)(=O)NC(=O)Nc2ccc(N(C)C)cc2)cc1,-,51,-,-,70,-,
C[C@@H]1CN([C@@H](C)CO)C(=O)c2cc(NC(=O)C3CCCCC3)ccc2O[C@@H](C)CCCCO[C@@H]1CN(C)C(=O)c1ccncc1,.,.,.,-,.,.,
O=C(CCc1nc2ccccc2c(=O)[nH]1)OCC(=O)N1CCc2ccccc21,-,69.6,-,-,-,-,
O=C(Nc1ccc(F)cc1)N1C[C@H]2[C@@H](c3ccccc31)[C@@H](CO)N2C(=O)Cc1ccccn1,.,.,.,-,.,.,
